Reference: ChEMBL document CHEMBL4004857, “Synthesis and biological evaluation of novel pyrazolic chalcone derivatives as novel hepatocellular carcinoma therapeutics” (Eur J Med Chem, 2017)
Activity calls are given as the source filed them. The calls are words filed in the database; no cut-off is given here.

Experiments:
Homo sapiens = species: Homo sapiens; test: Inhibition of tubulin polymerization (unknown origin)
MCF7 = test: Cytotoxicity against human MCF7 cells assessed as growth inhibition after 72 hrs by SRB assay; format: functional, cell-based; details: MCF7, 72 h
Summary of the method: (§1)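 Cells seeded at 2000–3000 per well and grown 24 h at 37C, then treated in triplicate with compounds dissolved in DMSO over a 40–0.3 range for 72 h. Cells were fixed with 10% TCA for 1 h, stained with 0.4% SRB in 1% acetic acid, washed with 1% acetic acid and air-dried. Bound dye was solubilized in 10 mM Tris base and read at 515 nm. % inhibition and IC50 were calculated against DMSO-only controls.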

Huh-7 = test: Cytotoxicity against human HuH7 cells assessed as growth inhibition after 72 hrs by SRB assay; format: functional, cell-based; details: Huh-7, 72 h; summary of the method: as §1
HCT-116 = test: Cytotoxicity against human HCT116 cells assessed as growth inhibition after 72 hrs by SRB assay; format: functional, cell-based; details: HCT-116, 72 h; summary of the method: as §1

| SMILES | inhibition (Homo sapiens) | IC50 (MCF7) [µM] | IC50 (Huh-7) [µM] | IC50 (HCT-116) [µM] |
| --- | --- | --- | --- | --- |
| O=C(/C=C/c1cn(-c2ccccc2)nc1-c1ccc2c(c1)OCO2)c1cc[nH]c1 | inactive | 9.9 | 9.2 | 20.3 |
| Nc1nc(Cl)nc2c1ncn2[C@H]1C[C@H](O)[C@@H](CO)O1 [CLADRIBINE] | – | 2 | 1.8 | 0.3 |
| COc1ccc(C(=O)/C=C/c2cn(-c3ccccc3)nc2-c2ccsc2)c(OC)c1 | inactive | 9 | 3 | 2.2 |
| O=C(/C=C/c1cn(-c2ccccc2)nc1-c1cccnc1)c1c[nH]c2ccccc12 | inactive | 2.6 | 3.2 | 6.4 |
| O=C(/C=C/c1cn(-c2ccccc2)nc1-c1ccncc1)c1ccsc1 | inactive | 1.5 | 2.2 | 1.1 |
| O=C(/C=C/c1cn(-c2ccccc2)nc1-c1ccc2c(c1)OCO2)c1ccsc1 | inactive | 4.9 | 3.2 | 8.9 |
| O=C(/C=C/c1cn(-c2ccccc2)nc1-c1ccsc1)c1ccccc1 | inactive | 1.9 | 4.7 | 5.1 |
| COc1ccc(C(=O)/C=C/c2cn(-c3ccccc3)nc2-c2ccncc2)c(OC)c1 | inactive | 8.8 | 4.4 | 4.4 |
| O=C(/C=C/c1cn(-c2ccccc2)nc1-c1cccnc1)c1cc[nH]c1 | inactive | 6.9 | 3.3 | 7.4 |
| COc1ccc(OC)c(C(=O)/C=C/c2cn(-c3ccccc3)nc2-c2ccsc2)c1 | inactive | 0.4 | 2.1 | 3.4 |
| COc1ccc(C(=O)/C=C/c2cn(-c3ccccc3)nc2-c2ccsc2)c(OC)c1OC | inactive | 7.4 | 4.2 | 5.8 |
| COc1ccc(C(=O)/C=C/c2cn(-c3ccccc3)nc2-c2cccnc2)c(OC)c1 | inactive | 2.3 | 2.4 | 1.3 |
| O=C(/C=C/c1cn(-c2ccccc2)nc1-c1cccnc1)c1ccsc1 | inactive | 0.5 | 1.7 | 1.3 |
| COc1ccc(C(=O)/C=C/c2cn(-c3ccccc3)nc2-c2ccc3c(c2)OCO3)cc1OC | inactive | 11.7 | 15.4 | 11.4 |
| COc1ccc(C(=O)/C=C/c2cn(-c3ccccc3)nc2-c2cccnc2)cc1OC | inactive | 1.7 | 3.1 | 4.3 |
| O=C(/C=C/c1cn(-c2ccccc2)nc1-c1ccncc1)c1ccccc1 | inactive | 3.4 | 1.8 | 3.1 |
| COc1ccc(C(=O)/C=C/c2cn(-c3ccccc3)nc2-c2cccnc2)c(OC)c1OC | inactive | 1.4 | 2.3 | 1.1 |
| COc1cc(C(=O)/C=C/c2cn(-c3ccccc3)nc2-c2ccsc2)cc(OC)c1OC | inactive | 4.9 | 3.6 | 3.2 |
| COc1cc(C(=O)/C=C/c2cn(-c3ccccc3)nc2-c2ccncc2)cc(OC)c1OC | inactive | 3.5 | 3.5 | 0.3 |
| COc1cc(C(=O)/C=C/c2cn(-c3ccccc3)nc2-c2cccnc2)cc(OC)c1OC | inactive | 14.5 | 1.9 | 8.6 |
